The values that follow come from ChEMBL document CHEMBL4665627 (Eur J Med Chem, 2019).

Common to all, as to type: functional
The subject of experiment [1] is Candida albicans. Description: Antifungal activity against Candida albicans assessed as inhibition of fungal growth after 24 hrs by CLSI protocol based two fold serial dilution method. An outline of the steps: (§1)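 Two-fold serial broth dilution in 96-well plates following CLSI; MIC (mM) taken as the lowest concentration giving complete growth inhibition; MIC values from three independent experiments.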

For experiment [2], the system named is Pseudomonas aeruginosa. Nature of the experiment: Antibacterial activity against Pseudomonas aeruginosa ATCC 27853 assessed as inhibition of bacterial growth after 24 hrs by CLSI protocol based two fold serial dilution method. An outline of the steps:
as §1

Experiment [3] concerns Staphylococcus aureus. Nature of the experiment: Antibacterial activity against Staphylococcus aureus assessed as inhibition of bacterial growth after 24 hrs by CLSI protocol based two fold serial dilution method. An outline of the steps: as §1
The subject of experiment [4] is Staphylococcus aureus. Nature of the experiment: Antibacterial activity against Staphylococcus aureus ATCC 29213 assessed as inhibition of bacterial growth after 24 hrs by CLSI protocol based two fold serial dilution method.
Experiment [5] concerns Pseudomonas aeruginosa. Description: Antibacterial activity against Pseudomonas aeruginosa assessed as inhibition of bacterial growth after 24 hrs by CLSI protocol based two fold serial dilution method. An outline of the steps: as §1
Experiment [6] concerns Escherichia coli. Nature of the experiment: Antibacterial activity against Escherichia coli ATCC 25922 assessed as inhibition of bacterial growth after 24 hrs by CLSI protocol based two fold serial dilution method. An outline of the steps: as §1
In a further experiment the test system is Klebsiella pneumoniae. Nature of the experiment: Antibacterial activity against Klebsiella pneumoniae assessed as inhibition of bacterial growth after 24 hrs by CLSI protocol based two fold serial dilution method. An outline of the steps: as §1
Experiment [7] concerns Staphylococcus aureus. Description: Antibacterial activity against methicillin-resistant Staphylococcus aureus N315 assessed as inhibition of bacterial growth after 24 hrs by CLSI protocol based two fold serial dilution method.
The subject of another experiment is Aspergillus fumigatus. Nature of the experiment: Antifungal activity against Aspergillus fumigatus assessed as inhibition of fungal growth after 24 hrs by CLSI protocol based two fold serial dilution method. An outline of the steps:
as §1

For experiment [8], the system named is Staphylococcus aureus. Description: Antibacterial activity against Staphylococcus aureus ATCC 25923 assessed as inhibition of bacterial growth after 24 hrs by CLSI protocol based two fold serial dilution method. An outline of the steps: as §1
The subject of experiment [9] is Escherichia coli. Description: Antibacterial activity against Escherichia coli assessed as inhibition of bacterial growth after 24 hrs by CLSI protocol based two fold serial dilution method. In outline: as §1
For a further experiment, the system named is Acinetobacter baumannii. Nature of the experiment: Antibacterial activity against Acinetobacter baumannii assessed as inhibition of bacterial growth after 24 hrs by CLSI protocol based two fold serial dilution method. An outline of the steps: as §1
In another experiment the test system is Candida tropicalis. Nature of the experiment: Antifungal activity against Candida tropicalis assessed as inhibition of fungal growth after 24 hrs by CLSI protocol based two fold serial dilution method. In outline: as §1
Another experiment deals with Candida parapsilosis. Description: Antifungal activity against Candida parapsilosis ATCC 22019 assessed as inhibition of fungal growth after 24 hrs by CLSI protocol based two fold serial dilution method. To be noted: Lodderomyces parapsilosis. In outline: as §1
Experiment [10] has as its system Candida albicans. Description: Antifungal activity against Candida albicans ATCC 90023 assessed as inhibition of fungal growth after 24 hrs by CLSI protocol based two fold serial dilution method. In outline:
as §1

For another experiment, the system named is Enterococcus faecalis. Description: Antibacterial activity against Enterococcus faecalis assessed as inhibition of bacterial growth after 24 hrs by CLSI protocol based two fold serial dilution method. An outline of the steps:
as §1

The structures appear in SMILES notation. Values after ≈ are worked out from the molar mass of the structure shown.

As a reminder, the MIC is the least concentration at which growth counts as inhibited. With `CCn1cc(-c2csc(N)n2)c(=O)c2cc(N3CCNCC3)c(Cl)cc21`, the MIC in the experiment on Candida albicans [1] worked out at 329 µM (≈ 128 µg/mL); with Pseudomonas aeruginosa [2], 658 µM (≈ 257 µg/mL); in the experiment on Staphylococcus aureus [3] it was 82 µM (≈ 32 µg/mL); in the experiment on Staphylococcus aureus [4], 329 µM (≈ 128 µg/mL); in the experiment with Pseudomonas aeruginosa [5], 41 µM (≈ 16 µg/mL); with Escherichia coli [6], 164 µM (≈ 63.9 µg/mL). Besides, the minimum inhibitory concentration (MIC) in the experiment on Klebsiella pneumoniae is 164 µM (≈ 63.9 µg/mL); in the experiment on Staphylococcus aureus [7] it was 658 µM (≈ 257 µg/mL); in the experiment with Aspergillus fumigatus, 164 µM (≈ 63.9 µg/mL); with Staphylococcus aureus [8], 82 µM (≈ 32 µg/mL); in the experiment with Escherichia coli [9] it was 329 µM (≈ 128 µg/mL); in the experiment on Acinetobacter baumannii, 1320 µM (≈ 513 µg/mL). In addition, the MIC in the experiment with Candida tropicalis amounted to 329 µM (≈ 128 µg/mL); with Candida parapsilosis, 1320 µM (≈ 513 µg/mL); with Candida albicans [10] it was 164 µM (≈ 63.9 µg/mL); in the experiment with Enterococcus faecalis it was 329 µM (≈ 128 µg/mL).

As to `CCn1cc(-c2csc(N)n2)c(=O)c2cc(N3CCN(c4cc5c(cc4F)c(=O)c(-c4csc(N)n4)cn5CC)CC3)c(Cl)cc21`, the minimal inhibitory concentration (MIC) in the experiment with Candida albicans [1], in the experiment with Pseudomonas aeruginosa [2], with Staphylococcus aureus [3], with Staphylococcus aureus [4], with Pseudomonas aeruginosa [5] and with Escherichia coli [6] was 757 µM (≈ 513 µg/mL) in each case. Further, the MIC was 379 µM (≈ 257 µg/mL) in the experiment on Klebsiella pneumoniae; 757 µM (≈ 513 µg/mL) in the experiment with Staphylococcus aureus [7]; 189 µM (≈ 128 µg/mL) in the experiment with Aspergillus fumigatus; 757 µM (≈ 513 µg/mL) with Staphylococcus aureus [8]; 189 µM (≈ 128 µg/mL) with Escherichia coli [9]; 757 µM (≈ 513 µg/mL) in the experiment with Acinetobacter baumannii. The minimum inhibitory concentration (MIC) in the experiment with Candida tropicalis, with Candida parapsilosis, in the experiment on Candida albicans [10] and in the experiment with Enterococcus faecalis was 757 µM (≈ 513 µg/mL) throughout.

For `CCn1cc(-c2csc(N)n2)c(=O)c2cc(F)c(N3CCN(Cc4ccc(F)cc4)CC3)cc21`, the minimal inhibitory concentration (MIC) came to 133 µM (≈ 64 µg/mL) in the experiment with Candida albicans [1]; 67 µM (≈ 32.3 µg/mL) with Pseudomonas aeruginosa [2]; 133 µM (≈ 64 µg/mL) in the experiment with Staphylococcus aureus [3]; 532 µM (≈ 256 µg/mL) in the experiment with Staphylococcus aureus [4]; 1060 µM (≈ 512 µg/mL) in the experiment on Pseudomonas aeruginosa [5]; 33 µM (≈ 15.9 µg/mL) in the experiment with Escherichia coli [6]. Also, the MIC was 266 µM (≈ 128 µg/mL) in the experiment with Klebsiella pneumoniae; 67 µM (≈ 32.3 µg/mL) in the experiment on Staphylococcus aureus [7]; 266 µM (≈ 128 µg/mL) in the experiment on Aspergillus fumigatus; 133 µM (≈ 64 µg/mL) with Staphylococcus aureus [8]; 67 µM (≈ 32.3 µg/mL) with Escherichia coli [9]; 266 µM (≈ 128 µg/mL) in the experiment with Acinetobacter baumannii. Further, the minimal inhibitory concentration (MIC) with Candida tropicalis turned out to be 133 µM (≈ 64 µg/mL); in the experiment with Candida parapsilosis it was 67 µM (≈ 32.3 µg/mL); in the experiment with Candida albicans [10], 17 µM (≈ 8.19 µg/mL); in the experiment with Enterococcus faecalis, 67 µM (≈ 32.3 µg/mL).

Turning to `CCCCCCCCCCN1CCN(c2cc3c(cc2F)c(=O)c(-c2csc(N)n2)cn3CC)CC1`, the MIC with Candida albicans [1] is 997 µM (≈ 512 µg/mL); in the experiment with Pseudomonas aeruginosa [2], 249 µM (≈ 128 µg/mL); in the experiment on Staphylococcus aureus [3] it was 499 µM (≈ 256 µg/mL); in the experiment on Staphylococcus aureus [4], 997 µM (≈ 512 µg/mL); in the experiment with Pseudomonas aeruginosa [5] it was 499 µM (≈ 256 µg/mL); in the experiment on Escherichia coli [6], 499 µM (≈ 256 µg/mL). Moreover, the MIC in the experiment with Klebsiella pneumoniae was 499 µM (≈ 256 µg/mL); in the experiment on Staphylococcus aureus [7] it was 997 µM (≈ 512 µg/mL); with Aspergillus fumigatus, 125 µM (≈ 64.2 µg/mL); with Staphylococcus aureus [8], 499 µM (≈ 256 µg/mL); with Escherichia coli [9] it was 499 µM (≈ 256 µg/mL); in the experiment with Acinetobacter baumannii it was 249 µM (≈ 128 µg/mL). Also, the MIC in the experiment with Candida tropicalis is 499 µM (≈ 256 µg/mL); with Candida parapsilosis it was 249 µM (≈ 128 µg/mL); in the experiment on Candida albicans [10], 997 µM (≈ 512 µg/mL); in the experiment on Enterococcus faecalis it was 499 µM (≈ 256 µg/mL).

Turning to `CCCN1CCN(c2cc3c(cc2F)c(=O)c(-c2csc(N)n2)cn3CC)CC1`, the minimum inhibitory concentration (MIC) in the experiment on Candida albicans [1] was found to be 308 µM (≈ 128 µg/mL); in the experiment with Pseudomonas aeruginosa [2] it was 154 µM (≈ 64 µg/mL); in the experiment on Staphylococcus aureus [3], 308 µM (≈ 128 µg/mL); in the experiment with Staphylococcus aureus [4], 617 µM (≈ 256 µg/mL); with Pseudomonas aeruginosa [5], 617 µM (≈ 256 µg/mL); with Escherichia coli [6] it was 308 µM (≈ 128 µg/mL). Further, the MIC in the experiment on Klebsiella pneumoniae is 154 µM (≈ 64 µg/mL); with Staphylococcus aureus [7], 308 µM (≈ 128 µg/mL); with Aspergillus fumigatus, 154 µM (≈ 64 µg/mL); with Staphylococcus aureus [8] it was 154 µM (≈ 64 µg/mL); in the experiment with Escherichia coli [9], 308 µM (≈ 128 µg/mL); with Acinetobacter baumannii, 154 µM (≈ 64 µg/mL). Besides, the MIC in the experiment on Candida tropicalis was found to be 308 µM (≈ 128 µg/mL); with Candida parapsilosis, 308 µM (≈ 128 µg/mL); in the experiment on Candida albicans [10], 308 µM (≈ 128 µg/mL); in the experiment with Enterococcus faecalis, 154 µM (≈ 64 µg/mL).

Consider `C#CCN1CCN(c2cc3c(cc2F)c(=O)c(-c2csc(N)n2)cn3CC)CC1`, for which the MIC was 19 µM (≈ 7.82 µg/mL) in the experiment with Candida albicans [1]; 5 µM (≈ 2.06 µg/mL) in the experiment on Pseudomonas aeruginosa [2]; 19 µM (≈ 7.82 µg/mL) in the experiment on Staphylococcus aureus [3]; 5 µM (≈ 2.06 µg/mL) in the experiment on Staphylococcus aureus [4]; 19 µM (≈ 7.82 µg/mL) in the experiment with Pseudomonas aeruginosa [5]; 19 µM (≈ 7.82 µg/mL) with Escherichia coli [6]. Further, the MIC was found to be 10 µM (≈ 4.12 µg/mL) with Klebsiella pneumoniae; 20 µM (≈ 8.23 µg/mL) in the experiment on Staphylococcus aureus [7]; 19 µM (≈ 7.82 µg/mL) in the experiment on Aspergillus fumigatus; 39 µM (≈ 16 µg/mL) in the experiment on Staphylococcus aureus [8]; 156 µM (≈ 64.2 µg/mL) with Escherichia coli [9]; 19 µM (≈ 7.82 µg/mL) in the experiment on Acinetobacter baumannii. Also, the MIC with Candida tropicalis came out at 39 µM (≈ 16 µg/mL); in the experiment with Candida parapsilosis it was 10 µM (≈ 4.12 µg/mL); with Candida albicans [10], 19 µM (≈ 7.82 µg/mL); in the experiment with Enterococcus faecalis, 19 µM (≈ 7.82 µg/mL).
